Data published in PMC6635014 (Dalton transactions (Cambridge, England : 2003), 2019).

What was measured:
Assay type in all cases: cell-based
[1] = system: doxorubicin-sensitive Colo 205 human colonic adenocarcinoma cells; assay: MTT assay for cytotoxic effect, Colo 205; conditions: read-out: IC50 (μM), 72 h Colo 205
In short: (§1)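 Colo 205 and Colo 320/MDR-LRP were kept in RPMI 1640 with 10% heat-inactivated FBS, 2 mM L-glutamine, 1 mM Na-pyruvate and 10 mM HEPES, and detached with Trypsin-Versene. 1x10^4 cells per well went onto 2-fold serial compound dilutions (100 to 0.195 µM; DMSO stocks) for 72 h at 37 °C. Then MTT 4 h, SDS/0.01 M HCl overnight, OD 540/630 nm. IC50 from growth inhibition versus cell and medium controls. SF uses the MRC-5 IC50 from the same assay.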

[2] = system: multidrug resistant Colo 320/MDR-LRP human colonic adenocarcinoma cells; assay: MTT assay for cytotoxic effect, Colo 320
In short: as §1

[3] = system: MRC-5 non-cancerous human embryonal lung fibroblast cells; assay: MTT assay for cytotoxic effect, MRC-5; conditions: read-out: IC50 (μM), 72 h MRC-5
In short: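 MRC-5 fibroblasts were grown in EMEM with 10% heat-inactivated FBS and seeded 24 h at 37 °C, 5% CO2. Medium was then replaced by 2-fold serial compound dilutions (100 to 0.195 µM; 10 mM DMSO stocks), 72 h at 37 °C. MTT for 4 h, then SDS in 0.01 M HCl overnight. OD read at 540/630 nm. IC50 from % growth inhibition relative to cell and medium controls.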

For `N.N.[Cl][Pt][Cl]` [Cisplatin, reference compound], the IC50 [1] was 31.9 ± 2.17 µM, the “SF(320) selectivity factor” value ([2]; SF(320) = IC50 MRC-5/IC50 Colo 320) was 3 and the IC50 ([2]; read-out: IC50 (μM), 72 h Colo 320, 72 h, MTT) was 4.81 ± 0.68 µM. It also gave an IC50 [3] of 12.4 ± 0.367 µM.
